According to ChEMBL document CHEMBL1687886, “N-cyclic bay-substituted perylene G-quadruplex ligands have selective antiproliferative effects on cancer cells and induce telomere damage” (J Med Chem, 2011):
Activity calls are given as the source filed them. The rule behind the calls is not given here.

Assays:
[1] = tested on: Nucleic Acid; test: Binding affinity to human 21-TT G-quadruplex DNA structure assessed as first step association constant by electrospray ionization mass spectrometry; format: nucleic-acid assay
Outline: (§1)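 ESI-MS in 150 mM ammonium acetate; DNA 5 μM final (per duplex or quadruplex unit); ligand at drug/DNA ratios 0.5 to 4. Methanol (15%) added just before injection, after binding equilibrium. K1 and K2 for 1:1 and 2:1 complexes, and % bound DNA, taken from relative peak intensities assuming equal response factors. At least three repeats.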

[2] = tested on: Nucleic Acid; test: Binding affinity to human DK66 duplex DNA structure assessed as first step association constant by electrospray ionization mass spectrometry; format: nucleic-acid assay; outline: as §1
[3] = tested on: Nucleic Acid; test: Stabilization of 21-mer human F21T G4-telomeric quadruplex assessed as change in melting temperature at 1 uM by FRET assay; format: nucleic-acid assay
[4] = tested on: Nucleic Acid; test: Stabilization of human duplex DNA T-loop assessed as change in melting temperature at 1 uM by FRET assay; format: nucleic-acid assay
[5] = tested on: Nucleic Acid; test: Binding affinity to human DK66 duplex DNA structure assessed as bound DNA at 5:20 DNA to drug ratio by electrospray ionization mass spectrometry; format: nucleic-acid assay; outline: as §1
[6] = tested on: Nucleic Acid; test: Binding affinity to human 21-TT G-quadruplex DNA structure assessed as second step association constant by electrospray ionization mass spectrometry; format: nucleic-acid assay; outline: as §1
[7] = tested on: Nucleic Acid; test: Binding affinity to human DK66 duplex DNA structure assessed as second step association constant by electrospray ionization mass spectrometry; format: nucleic-acid assay; outline: as §1
[8] = tested on: Nucleic Acid; test: Binding affinity to human 21-TT G-quadruplex DNA structure assessed as bound DNA at 5:5 DNA to drug ratio by electrospray ionization mass spectrometry; format: nucleic-acid assay; outline: as §1
[9] = tested on: Nucleic Acid; test: Binding affinity to human 21-TT G-quadruplex DNA structure assessed as bound DNA at 5:10 DNA to drug ratio by electrospray ionization mass spectrometry; format: nucleic-acid assay; outline: as §1
[10] = tested on: Nucleic Acid; test: Binding affinity to human DK66 duplex DNA structure assessed as bound DNA at 5:5 DNA to drug ratio by electrospray ionization mass spectrometry; format: nucleic-acid assay; outline: as §1
[11] = tested on: Nucleic Acid; test: Binding affinity to human DK66 duplex DNA structure assessed as bound DNA at 5:10 DNA to drug ratio by electrospray ionization mass spectrometry; format: nucleic-acid assay; outline: as §1
[12] = tested on: Nucleic Acid; test: Binding affinity to human 21-TT G-quadruplex DNA structure at 1:1 DNA to calf thymus DNA ratio by competitive inhibition assay; format: nucleic-acid assay; set-up: concentration or dose not given beside the values
Outline: (§2)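 ESI-MS competition: quadruplex DNA and ligand each 5 μM final, plus calf thymus DNA at duplex/quadruplex ratios 1 and 5 (by phosphate concentration), in ammonium acetate. Percentage bound quadruplex and normalized bound quadruplex (N%) measured by mass spectrometry. SD over at least three independent experiments.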

[13] = tested on: Nucleic Acid; test: Binding affinity to human 21-TT G-quadruplex DNA structure at 1:5 DNA to calf thymus DNA ratio by competitive inhibition assay; format: nucleic-acid assay; set-up: concentration or dose not given beside the values; outline: as §2
[14] = tested on: BJ; test: Induction of DNA damage response in human BJ cells expressing SV40 early region EHLT assessed as phosphorylation of gamma H2AX at 0.25 uM after 24 hrs by immunofluorescence method; format: functional, cell-based
Outline: (§3)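 BJ-EHLT and BJ-hTERT fibroblasts exposed to a range of concentrations for 24 h. Fixed in 2% formaldehyde, permeabilized in 0.25% Triton X-100, immunostained for γ-H2AX and 53BP1. Percentage of positive cells scored. Three independent experiments, SD.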

[15] = tested on: BJ; test: Induction of DNA damage response in human BJ cells expressing SV40 early region EHLT assessed as phosphorylation of […] after 24 hrs by immunofluorescence method; format: functional, cell-based; outline: as §3
[16] = tested on: BJ; test: Antiproliferative activity against human BJ cells expressing SV40 early region EHLT at 0.5 uM after 24 hrs by Coulter counter method; format: functional, cell-based
Outline: (§4)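 Cells seeded at 5 ×10^4 per dish; compounds freshly dissolved and added to the medium 24 h after plating, at 0.5 μM or 3 μM (3 μM only for one derivative). Cell number by Coulter counting and viability by trypan blue exclusion daily, day 1 to day 8. Growth inhibition of treated vs untreated cells calculated at days 2, 4, 6 and 8. Representative experiments in quintuplicate, SD shown.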

[17] = tested on: BJ; test: Growth inhibition of human BJ cells expressing SV40 early region EHLT at 0.5 uM on day 8 by trypan blue assay; format: functional; conditions: 192 h, read-out: GI; outline: as §4
[18] = tested on: BJ; test: Antiproliferative activity against human BJ cells expressing TERT at 0.5 uM after 2 to 8 days by trypan blue assay; format: cell-based; outline: as §4
[19] = tested on: BJ; test: Cell cycle arrest in human BJ cells expressing TERT assessed as accumulation at G0/G1 stage at 0.5 uM after 24 hrs by propidium iodide staining based flow cytometry (reference value: 61%); format: ADME
[20] = tested on: BJ; test: Cell cycle arrest in human BJ cells expressing TERT assessed as accumulation at S stage at 0.5 uM after 24 hrs by propidium iodide staining based flow cytometry (reference value: 21%); format: ADME
[21] = tested on: BJ; test: Cell cycle arrest in human BJ cells expressing TERT assessed as accumulation at G2/M stage at 0.5 uM after 24 hrs by propidium iodide staining based flow cytometry (reference value: 17%); format: ADME
[22] = tested on: BJ; test: Cell cycle arrest in human BJ cells expressing TERT assessed as accumulation at G0/G1 stage at 0.5 uM after 48 hrs by propidium iodide staining based flow cytometry (reference value: 80%); format: ADME
[23] = tested on: BJ; test: Cell cycle arrest in human BJ cells expressing TERT assessed as accumulation at S stage at 0.5 uM after 48 hrs by propidium iodide staining based flow cytometry (reference value: 12%); format: ADME
[24] = tested on: BJ; test: Cell cycle arrest in human BJ cells expressing TERT assessed as accumulation at G2/M stage at 0.5 uM after 48 hrs by propidium iodide staining based flow cytometry (reference value: 6%); format: ADME
[25] = tested on: BJ; test: Cell cycle arrest in human BJ cells expressing TERT assessed as accumulation at G0/G1 stage at 0.5 uM after 72 hrs by propidium iodide staining based flow cytometry (reference value: 83%); format: ADME
[26] = tested on: BJ; test: Cell cycle arrest in human BJ cells expressing TERT assessed as accumulation at S stage at 0.5 uM after 72 hrs by propidium iodide staining based flow cytometry (reference value: 10%); format: ADME
[27] = tested on: BJ; test: Cell cycle arrest in human BJ cells expressing TERT assessed as accumulation at G2/M stage at 0.5 uM after 72 hrs by propidium iodide staining based flow cytometry (reference value: 5%); format: ADME
[28] = tested on: BJ; test: Cell cycle arrest in human BJ cells expressing TERT assessed as accumulation at G0/G1 stage at 0.5 uM after 96 hrs by propidium iodide staining based flow cytometry (reference value: 86%); format: ADME
[29] = tested on: BJ; test: Cell cycle arrest in human BJ cells expressing TERT assessed as accumulation at S stage at 0.5 uM after 96 hrs by propidium iodide staining based flow cytometry (reference value: 9%); format: ADME
[30] = tested on: BJ; test: Cell cycle arrest in human BJ cells expressing TERT assessed as accumulation at G2/M stage at 0.5 uM after 96 hrs by propidium iodide staining based flow cytometry (reference value: 4%); format: ADME
[31] = target: Telomerase reverse transcriptase (Homo sapiens, UniProt O14746); test: Inhibition of human Telomerase activity in cell free system by TRAP assay
Outline: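 Cell-free TRAP: protein extract incubated with compound at 1 to 50 μM so telomerase elongates the substrate oligonucleotide. Before PCR, phenol/chloroform/isoamyl-alcohol (50:49:1) extraction removes the ligand and DNA is precipitated overnight at -20 °C. Amplification uses a 36 bp ITAS; products are resolved on 12% PAGE and stained with SYBR Green. Signals are corrected by the no-extract control and normalized to untreated, giving dose-response IC50. Mean of three experiments.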

[32] = tested on: BJ; test: Induction of DNA damage response in human BJ cells expressing human TERT assessed as phosphorylation of gamma H2AX after 24 hrs by immunofluorescence; format: functional, cell-based; outline: as §3
[33] = tested on: BJ; test: Induction of DNA damage response in human BJ cells expressing human TERT assessed as phosphorylation of […] after 24 hrs by immunofluorescence; format: functional, cell-based; outline: as §3
[34] = tested on: BJ; test: Induction of DNA damage response in human BJ cells expressing SV40 early region EHLT assessed as phosphorylation of gamma H2AX at 3 uM after 24 hrs by immunofluorescence; format: functional, cell-based; outline: as §3
[35] = tested on: BJ; test: Antiproliferative activity against human BJ cells expressing SV40 early region EHLT at 3 uM after 24 hrs by Coulter counter method; format: functional, cell-based; conditions: TDE = time-dependent effect; outline: as §4
[36] = tested on: BJ; test: Growth inhibition of human BJ cells expressing SV40 early region EHLT at 3 uM on day 8 after 24 hrs trypan blue assay; format: functional; conditions: read-out: GI; outline: as §4

Sequence of Telomerase reverse transcriptase (O14746 whole entry): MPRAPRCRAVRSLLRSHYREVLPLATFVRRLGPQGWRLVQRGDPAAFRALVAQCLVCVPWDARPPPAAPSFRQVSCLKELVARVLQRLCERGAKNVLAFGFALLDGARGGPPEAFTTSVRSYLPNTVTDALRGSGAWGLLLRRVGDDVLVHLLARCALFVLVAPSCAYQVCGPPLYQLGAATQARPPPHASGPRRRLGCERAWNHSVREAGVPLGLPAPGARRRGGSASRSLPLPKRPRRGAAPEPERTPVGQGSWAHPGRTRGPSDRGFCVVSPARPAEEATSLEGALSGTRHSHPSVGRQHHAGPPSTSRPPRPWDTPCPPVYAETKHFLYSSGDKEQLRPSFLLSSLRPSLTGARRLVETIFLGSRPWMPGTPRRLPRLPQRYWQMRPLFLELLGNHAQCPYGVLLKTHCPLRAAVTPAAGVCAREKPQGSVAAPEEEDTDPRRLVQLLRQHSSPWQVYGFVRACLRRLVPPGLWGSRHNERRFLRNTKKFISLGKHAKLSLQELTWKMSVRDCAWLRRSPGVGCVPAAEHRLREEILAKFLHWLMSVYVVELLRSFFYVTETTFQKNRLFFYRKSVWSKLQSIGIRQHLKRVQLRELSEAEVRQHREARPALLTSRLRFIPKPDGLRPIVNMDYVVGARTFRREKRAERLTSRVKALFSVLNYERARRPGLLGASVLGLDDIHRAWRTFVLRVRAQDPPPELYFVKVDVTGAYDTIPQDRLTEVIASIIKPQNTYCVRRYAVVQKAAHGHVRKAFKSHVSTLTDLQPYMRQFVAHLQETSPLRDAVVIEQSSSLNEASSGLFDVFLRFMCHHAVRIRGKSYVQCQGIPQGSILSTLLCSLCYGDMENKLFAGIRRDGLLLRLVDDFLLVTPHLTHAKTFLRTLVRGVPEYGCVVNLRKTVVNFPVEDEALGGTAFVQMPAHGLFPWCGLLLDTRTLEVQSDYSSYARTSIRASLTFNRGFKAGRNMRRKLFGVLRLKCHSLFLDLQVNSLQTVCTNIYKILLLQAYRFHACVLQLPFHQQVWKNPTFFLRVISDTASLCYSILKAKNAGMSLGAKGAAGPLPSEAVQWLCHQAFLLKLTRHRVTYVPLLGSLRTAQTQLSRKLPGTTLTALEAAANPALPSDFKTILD

log Ks [1] | log Ks [2] | ΔTm [3] | ΔTm [4] | Activity [5] | log Ks [6] | Activity [8] | Activity [9] | Activity [12] | Activity [13] | Structure (SMILES) | Activity [18] | Activity [32] | Activity [33] | other results
3.9 | 3.8 | 5.2 °C | -0.1 °C | 10% |  |  |  |  |  | CN1CCN(CCOCCN2C(=O)c3ccc4c5c(N6CCCCC6)cc6c7c(ccc(c8c(N9CCCCC9)cc(c3c48)C2=O)c75)C(=O)N(CCOCCN2CCN(C)CC2)C6=O)CC1 |  |  |  | 
5.4 | 4.9 | 27.4 °C | 2.9 °C |  | 5.6 | 45% | 77% | 40% | 22% | CN1CCN(c2cc3c4c(ccc5c6c(N7CCN(C)CC7)cc7c8c(ccc(c2c45)c86)C(=O)N(CCN2CCCCC2)C7=O)C(=O)N(CCN2CCCCC2)C3=O)CC1 | Toxic | Dose-dependent effect | Dose-dependent effect | log Ks [7]: 4.2; Activity [10]: 27%; Activity [11]: 44%; Activity [14]: Active; Activity [15]: Active; Activity ([16]; in the assay text read “after 2 to 8 days” for “after 24 hrs”, TDE = time-dependent effect): tde; inhibition of growth at 0.5 µM [17]: 50%; Activity [19]: 35.1%; Activity [20]: 13.9%; Activity [21]: 51%; Activity [22]: 39.8%; Activity [23]: 5%; Activity [24]: 55.2%; Activity [25]: 35.2%; Activity [26]: 6.6%; Activity [27]: 58.2%; Activity [28]: 33.1%; Activity [29]: 6.5%; Activity [30]: 60.4%; IC50 [31]: 10 µM
5.5 | 5.4 | 35.5 °C | 2.3 °C |  | 5 | 48% | 76% | 46% | 32% | CN(C)CCCN1CCN(c2cc3c4c(ccc5c6ccc7c8c(ccc(c2c45)c86)C(=O)N(CCN2CCCCC2)C7=O)C(=O)N(CCN2CCCCC2)C3=O)CC1 | Toxic | Dose-dependent effect | Dose-dependent effect | log Ks [7]: 4.9; Activity [10]: 43%; Activity [11]: 66%; Activity [14]: Active; Activity [15]: Active; Activity ([16]; TDE = time-dependent effect, in the assay text read “after 2 to 8 days” for “after 24 hrs”): tde; inhibition of growth at 0.5 µM [17]: 50%; Activity [19]: 42%; Activity [20]: 3.8%; Activity [21]: 54.2%; Activity [22]: 35.4%; Activity [23]: 3.5%; Activity [24]: 61.1%; Activity [25]: 34.7%; Activity [26]: 7.3%; Activity [27]: 58%; Activity [28]: 38.2%; Activity [29]: 7.6%; Activity [30]: 54.2%; IC50 [31]: 3 µM
4.6 | 3.7 | 12.9 °C | -0.4 °C | 9% | 4.8 | 13% | 37% |  |  | CNCCOCCN1C(=O)c2ccc3c4c(N5CCCCC5)cc5c6c(ccc(c7c(N8CCCCC8)cc(c2c37)C1=O)c64)C(=O)N(CCOCCNC)C5=O |  |  |  | 
4.7 | 4.2 | 9.3 °C | -0.2 °C | 20% | 4.8 | 23% | 34% | 19% | 14% | O=C1c2ccc3c4c(N5CCCCC5)cc5c6c(ccc(c7c(N8CCCCC8)cc(c2c37)C(=O)N1CCOCCN1CCCCC1)c64)C(=O)N(CCOCCN1CCCCC1)C5=O |  |  |  | 
4.8 | 3.8 | 13.1 °C | 0.1 °C | 11% | 4.8 | 20% | 30% |  |  | O=C1c2ccc3c4c(N5CCCCC5)cc5c6c(cc(N7CCCCC7)c(c7ccc(c2c37)C(=O)N1CCOCCN1CCCCC1)c64)C(=O)N(CCOCCN1CCCCC1)C5=O |  |  |  | 
4.8 | 3.8 | 18.7 °C | 0.2 °C | 12% | 4.6 | 22% | 33% | 13% | 9% | O=C1c2ccc3c4c(N5CCCCC5)cc5c6c(ccc(c7c(N8CCCCC8)cc(c2c37)C(=O)N1CCN1CCCCC1)c64)C(=O)N(CCN1CCCCC1)C5=O | Toxic | Dose-dependent effect | Dose-dependent effect | Activity [34]: Active; Activity [35]: tde; inhibition of growth at 3 µM [36]: 50%
4.6 | 4 | 16.6 °C | 0.9 °C | 16% | 4.9 | 22.5% | 30% |  |  | CN(C)CCOCCN1C(=O)c2ccc3c4c(N5CCCCC5)cc5c6c(ccc(c7c(N8CCCCC8)cc(c2c37)C1=O)c64)C(=O)N(CCOCCN(C)C)C5=O |  |  |  | 
